Experimental data reported in ChEMBL document CHEMBL4665734, “Optimization of globomycin analogs as novel gram-negative antibiotics” (Bioorg Med Chem Lett, 2020).
Converted amounts (≈) assume the structure as drawn. Starred links: 1 amine or outer side, 2 acyl side, 3 side chain; linkers in the order of their positions; H or OH if unused. Non-standard residues stand in square brackets, D forms with d. Residues, ends and D or L forms follow the SMILES beside them. *: point of attachment. X1 = CCCCCC[C@@H](OC[C@@H](C)N[*:1])[C@@H](C)C(=O)[*:2]; Gly(cHept) = N[C@H](C(=O)O)C1CCCCCC1; NMeNva = CCC[C@H](NC)C(=O)O; Dap = NC[C@H](N)C(=O)O; NH(CH2)3NH2 = NCCCN*

How the values were obtained:
[1] = Stability of the compound in human plasma assessed as parent compound remaining after 24 hrs; assay type: ADME, cell-free; conditions: read-out: Stabilty
Outline: (§1)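 Test compound incubated for 24 hour in human, rat or mouse plasma. Stability is reported as the percentage of parent compound remaining.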

[2] = Stability of the compound in mouse plasma assessed as parent compound remaining after 24 hrs; assay type: ADME, cell-free; conditions: read-out: Stabilty; outline: as §1
[3] = system: Escherichia coli; assay: Inhibition of LspA in Escherichia coli CFT073imp4213 harboring outer membrane-permeable mutant assessed as inhibition of bacterial growth
Outline: (§2)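 Read-out is the minimum inhibitory concentration, reported in µM.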

[4] = system: Escherichia coli CFT073; assay: Inhibition of LspA in wild type Escherichia coli CFT073 assessed as inhibition of bacterial growth; outline: as §2
[5] = Growth inhibition of Staphylococcus aureus USA300
[6] = Lipophilicity, logD of the compound at pH 7.4; conditions: buffer, pH 7.4, logD

SMILES: CCCCCC[C@H]1C(=O)N(C)[C@@H](CC(C)C)C(=O)N[C@@H](C2CCCCC2)C(=O)N[C@@H](CN)C(=O)N[C@@H]([C@H](C)O)C(=O)NCCN1C
- remaining at 24 h [1]: 92%
- remaining at 24 h [2]: 81%
- MIC [3]: 0.39 µM (≈ 0.254 µg/mL)
- MIC [4]: 12 µM (≈ 7.82 µg/mL)
- MIC [5]: 100 µM (≈ 65.2 µg/mL)

SMILES: CCCCCC[C@H]1OC[C@@H](C)NC(=O)[C@H](CN(C)CCCN)NC(=O)[C@H](CN)NC(=O)[C@H](C2CCCCCC2)NC(=O)[C@H](CCC)N(C)C(=O)[C@@H]1C
- logD [6]: 1.8
- MIC [3]: 0.39 µM (≈ 0.287 µg/mL)
- MIC [4]: 8.8 µM (≈ 6.49 µg/mL)
- MIC [5]: 100 µM (≈ 73.7 µg/mL)

SMILES: COC(C)(C)CCCCCC[C@H]1OC(=O)CNC(=O)[C@H]([C@H](C)O)NC(=O)[C@H](CN)NC(=O)[C@H](C2CCCCC2)NC(=O)[C@H](CC(C)C)N(C)C(=O)[C@@H]1C
- logD [6]: 2.8
- MIC [3]: 0.048 µM (≈ 0.0361 µg/mL)
- MIC [4]: 2.2 µM (≈ 1.66 µg/mL)
- MIC [5]: > 100 µM

SMILES: CCCCCC[C@H]1OC(=O)CNC(=O)[C@H]([C@H](C)O)NC(=O)[C@H](CN)NC(=O)[C@H](C2CCCCCC2)NC(=O)[C@H](CC(C)C)N(C)C(=O)[C@@H]1C
- logD [6]: 3.4
- MIC [3]: 0.014 µM (≈ 0.00973 µg/mL)
- MIC [4]: 1.1 µM (≈ 0.764 µg/mL)
- MIC [5]: 50 µM (≈ 34.7 µg/mL)

SMILES: CCCCCC[C@H]1OC[C@@H](C)NC(=O)[C@H](CNCCCN)NC(=O)[C@H](CN)NC(=O)[C@H](C2CCCCCC2)NC(=O)[C@H](CCC)N(C)C(=O)[C@@H]1C
- logD [6]: 1.1
- MIC [3]: 0.28 µM (≈ 0.202 µg/mL)
- MIC [4]: 3.1 µM (≈ 2.24 µg/mL)
- MIC [5]: 50 µM (≈ 36.2 µg/mL)

SMILES: CCC[C@H]1C(=O)N[C@@H](C2CCCCCC2)C(=O)N[C@@H](CN)C(=O)N[C@@H]([C@H](C)O)C(=O)NCC(=O)O[C@H](C[C@@H]2CC[C@@H]3CC[C@H]2C3)[C@@H](C)C(=O)N1C
- logD [6]: 3.1
- MIC [3]: 0.009 µM (≈ 0.00647 µg/mL)
- MIC [4]: 0.4 µM (≈ 0.288 µg/mL)
- MIC [5]: 25 µM (≈ 18 µg/mL)

SMILES: CCCCCC[C@H]1OC[C@@H](C)NC(=O)[C@H]([C@H](C)O)NC(=O)[C@H](CN)NC(=O)[C@H](C2CCCCC2)NC(=O)[C@H](CC(C)C)N(C)C(=O)[C@@H]1C
- remaining at 24 h [1]: 93%
- remaining at 24 h [2]: 94%
- MIC [3]: 0.034 µM (≈ 0.0232 µg/mL)
- MIC [4]: 2.9 µM (≈ 1.97 µg/mL)
- MIC [5]: 71 µM (≈ 48.3 µg/mL)

SMILES: CCCCCC[C@H]1OCCCNC(=O)[C@H]([C@H](C)O)NC(=O)[C@H](CN)NC(=O)[C@H](C2CCCCC2)NC(=O)[C@H](CC(C)C)N(C)C(=O)[C@@H]1C
- remaining at 24 h [1]: 96%
- remaining at 24 h [2]: 101%
- MIC [3]: 0.39 µM (≈ 0.266 µg/mL)
- MIC [4]: 12 µM (≈ 8.17 µg/mL)
- MIC [5]: 100 µM (≈ 68.1 µg/mL)

SMILES: CCCCCCN1CCCNC(=O)[C@H]([C@H](C)O)NC(=O)[C@H](CN)NC(=O)[C@H]([C@H](C)CC)NC(=O)[C@H](CC(C)C)N(C)C(=O)[C@@H]1C
- remaining at 24 h [1]: 101%
- remaining at 24 h [2]: 100%
- MIC [3]: 12.5 µM (≈ 8 µg/mL)
- MIC [4]: > 100 µM
- MIC [5]: > 100 µM

SMILES: CCCCCC[C@H]1OC[C@@H](C)NC(=O)[C@H](COc2ccc(CCN)cc2)NC(=O)[C@H](CN)NC(=O)[C@H](C2CCCCC2)NC(=O)[C@H](CCC)N(C)C(=O)[C@@H]1C
- logD [6]: 2.4
- MIC [3]: 0.048 µM (≈ 0.0371 µg/mL)
- MIC [4]: 1.6 µM (≈ 1.24 µg/mL)
- MIC [5]: 25 µM (≈ 19.3 µg/mL)

SMILES: CCCCCC[C@H]1OC[C@@H](C)NC(=O)[C@H](COc2ccc(CN)cc2)NC(=O)[C@H](CN)NC(=O)[C@H](C2CCCCC2)NC(=O)[C@H](CCC)N(C)C(=O)[C@@H]1C
- logD [6]: 2.5
- MIC [3]: 0.39 µM (≈ 0.296 µg/mL)
- MIC [4]: 6.3 µM (≈ 4.78 µg/mL)
- MIC [5]: 100 µM (≈ 75.8 µg/mL)

SMILES: CCCCCC[C@H]1OC[C@H](C)NC(=O)[C@H]([C@H](C)O)NC(=O)[C@H](CN)NC(=O)[C@H](C2CCCCC2)NC(=O)[C@H](CC(C)C)N(C)C(=O)[C@@H]1C
- remaining at 24 h [1]: 88%
- remaining at 24 h [2]: 93%
- MIC [3]: 1 µM (≈ 0.681 µg/mL)
- MIC [4]: 84 µM (≈ 57.2 µg/mL)
- MIC [5]: 71 µM (≈ 48.3 µg/mL)

SMILES: CCC[C@H]1C(=O)N[C@@H](C2CCCCCC2)C(=O)N[C@@H](CN)C(=O)N[C@@H]([C@H](C)O)C(=O)NCC(=O)O[C@H](CC2CC3(CCC3)C2)[C@@H](C)C(=O)N1C
- logD [6]: 2.9
- MIC [3]: 0.009 µM (≈ 0.00634 µg/mL)
- MIC [4]: 0.78 µM (≈ 0.55 µg/mL)
- MIC [5]: 50 µM (≈ 35.2 µg/mL)

SMILES: CCCCCC[C@H]1OC[C@@H](C)NC(=O)[C@H](CC(=O)NCCCN)NC(=O)[C@H](CN)NC(=O)[C@H](C2CCCCCC2)NC(=O)[C@H](CCC)N(C)C(=O)[C@@H]1C (cyclo(D(NH(CH2)3NH2)[X1][NMeNva][Gly(cHept)][Dap]))
- logD [6]: 1.3
- MIC [3]: 0.39 µM (≈ 0.293 µg/mL)
- MIC [4]: 18 µM (≈ 13.5 µg/mL)
- MIC [5]: 100 µM (≈ 75.1 µg/mL)
